Reference: ChEMBL document CHEMBL4052636, “Design, synthesis and biological evaluation of some novel sulfonamide derivatives as apoptosis inducers” (Eur J Med Chem, 2017)

How the values were obtained:
Caco-2 [1] = test: Cytotoxicity against human Caco2 cells assessed as surviving fraction at 1 uM after 24 hrs by MTT assay relative to control; format: functional
Method in brief: (§1)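 Caco-2 cells were kept as monolayers in RPMI-1640 with 10% FBS, 100 U/mL penicillin and streptomycin, at 37 C in humidified 5% CO2. Cells were treated for 24 h at concentrations spanning […], and viability was read by the colorimetric MTT (Mosmann) method. Percent relative viability and IC50 were fitted in Prism.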

Caco-2 [2] = test: Cytotoxicity against human Caco2 cells assessed as surviving fraction at 50 uM after 24 hrs by MTT assay relative to control; format: functional; method in brief: as §1
Caco-2 [3] = test: Cytotoxicity against human Caco2 cells assessed as surviving fraction at 100 uM after 24 hrs by MTT assay relative to control; format: functional; method in brief: as §1
Caco-2 [4] = test: Cytotoxicity against human Caco2 cells assessed as surviving fraction at 10 uM after 24 hrs by MTT assay relative to control; format: functional; method in brief: as §1
Caco-2 [5] = test: Cytotoxicity against human Caco2 cells assessed as surviving fraction at 25 uM after 24 hrs by MTT assay relative to control; format: functional; method in brief: as §1
Caco-2 [6] = test: Cytotoxicity against human Caco2 cells assessed as cell viability after 24 hrs by MTT assay; format: functional, cell-based; settings: Caco-2, 24 h; method in brief: as §1
Caco-2 [7] = test: Induction of apoptosis in human Caco2 cells assessed as Fas-ligand concentration at 0.3 uM after 24 hrs by FASL-based ELISA (reference value: 20.5 pg/ml); format: functional
Caco-2 [8] = test: Induction of apoptosis in human Caco2 cells assessed as Fas-ligand concentration at 0.15 uM after 24 hrs by FASL-based ELISA (reference value: 20.5 pg/ml); format: functional
Caco-2 [9] = test: Induction of apoptosis in human Caco2 cells assessed as caspase-3 concentration at 0.15 uM after 24 hrs by colorimetric analysis (reference value: 0.193 nmol/ml); format: functional
Caco-2 [10] = test: Induction of apoptosis in human Caco2 cells assessed as caspase-3 concentration at 0.6 uM after 24 hrs by colorimetric analysis (reference value: 0.193 nmol/ml); format: functional
Caco-2 [11] = test: Induction of apoptosis in human Caco2 cells assessed as Fas-ligand concentration at 0.6 uM after 24 hrs by FASL-based ELISA (reference value: 20.5 pg/ml); format: functional
Caco-2 [12] = test: Induction of apoptosis in human Caco2 cells assessed as caspase-3 concentration at 0.3 uM after 24 hrs by colorimetric analysis (reference value: 0.193 nmol/ml); format: functional
Caco-2 [13] = test: Induction of apoptosis in human Caco2 cells assessed as Fas-ligand concentration at 100 uM after 24 hrs by FASL-based ELISA (reference value: 20.5 pg/ml); format: functional
Caco-2 [14] = test: Induction of apoptosis in human Caco2 cells assessed as Fas-ligand concentration at 63.5 uM after 24 hrs by FASL-based ELISA (reference value: 20.5 pg/ml); format: functional
Caco-2 [15] = test: Induction of apoptosis in human Caco2 cells assessed as caspase-3 concentration at 31 uM after 24 hrs by colorimetric analysis (reference value: 0.193 nmol/ml); format: functional
Caco-2 [16] = test: Induction of apoptosis in human Caco2 cells assessed as caspase-3 concentration at 100 uM after 24 hrs by colorimetric analysis (reference value: 0.193 nmol/ml); format: functional
Caco-2 [17] = test: Induction of apoptosis in human Caco2 cells assessed as Fas-ligand concentration at 31.5 uM after 24 hrs by FASL-based ELISA (reference value: 20.5 pg/ml); format: functional
Caco-2 [18] = test: Induction of apoptosis in human Caco2 cells assessed as caspase-3 concentration at 62.3 uM after 24 hrs by colorimetric analysis (reference value: 0.193 nmol/ml); format: functional
Caco-2 [19] = test: Induction of apoptosis in human Caco2 cells assessed as Fas-ligand concentration at 62 uM after 24 hrs by FASL-based ELISA (reference value: 20.5 pg/ml); format: functional
Method in brief: (§2)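 Caco-2 cells were grown in RPMI-1640 with 10% FBS, penicillin and streptomycin at 37 C under 5% CO2. Cells were exposed to the test agent for 24 h. Fas-ligand in the cells was then measured with a colorimetric human FASL ELISA kit and reported as pg/mL against an untreated control.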

Caco-2 [20] = test: Induction of apoptosis in human Caco2 cells assessed as caspase-3 concentration at 62 uM after 24 hrs by colorimetric analysis (reference value: 0.193 nmol/ml); format: functional
Caco-2 [21] = test: Induction of apoptosis in human Caco2 cells assessed as caspase-3 concentration at 15 uM after 24 hrs by colorimetric analysis (reference value: 0.193 nmol/ml); format: functional
Caco-2 [22] = test: Induction of apoptosis in human Caco2 cells assessed as Fas-ligand concentration at 31 uM after 24 hrs by FASL-based ELISA (reference value: 20.5 pg/ml); format: functional; method in brief: as §2
Caco-2 [23] = test: Induction of apoptosis in human Caco2 cells assessed as Fas-ligand concentration at 15 uM after 24 hrs by FASL-based ELISA (reference value: 20.5 pg/ml); format: functional; method in brief: as §2

Row | Structure (SMILES) | Ratio (Caco-2 [1]) | Ratio (Caco-2 [2]) | Ratio (Caco-2 [3]) | Ratio (Caco-2 [4]) | Ratio (Caco-2 [5]) | IC50 (Caco-2 [6]) [nM] | other results
1 | COc1ccc(-c2onc3nc(Nc4ccc(S(N)(=O)=O)cc4)sc23)cc1 | 0.412 | 0.229 | 0.228 | 0.401 | 0.317 | 559 | –
2 | NS(=O)(=O)c1ccc(NC2=NC(=O)/C(=C/c3ccccc3)S2)cc1 | 0.348 | 0.422 | 0.068 | 0.182 | 0.133 | 334 | Activity (Caco-2 [7]): 775.2 pg/mL; Activity (Caco-2 [8]): 445.2 pg/mL; Activity (Caco-2 [9]): 0.43 nmol/mL; Activity (Caco-2 [10]): 0.37 nmol/mL; Activity (Caco-2 [11]): 706.12 pg/mL; Activity (Caco-2 [12]): 0.38 nmol/mL
3 | NS(=O)(=O)c1ccc(Nc2nc3nc(=O)[nH]c(-c4ccc(Cl)cc4)c3s2)cc1 | 0.519 | 0.156 | 0.073 | 0.603 | 0.112 | 12700 | –
4 | COc1ccc(-c2[nH]c(=S)nc3nc(Nc4ccc(S(N)(=O)=O)cc4)sc23)cc1 | 0.444 | 0.186 | 0.169 | 0.344 | 0.299 | 667 | –
5 | NS(=O)(=O)c1ccc(NC2=NC(=O)/C(=C/c3ccc(Cl)cc3)S2)cc1 | 0.285 | 0.086 | 0.153 | 0.314 | 0.113 | 667 | –
6 | NS(=O)(=O)c1ccc(Nc2nc3noc(-c4ccccc4)c3s2)cc1 | 0.442 | 0.295 | 0.456 | 0.335 | 0.304 | 669 | –
7 | COc1ccc(-c2[nH]c(=O)nc3nc(Nc4ccc(S(N)(=O)=O)cc4)sc23)cc1 | 0.477 | 0.257 | 0.167 | 0.362 | 0.473 | 667 | –
8 | COc1ccc(/C=C2\SC(Nc3ccc(S(N)(=O)=O)cc3)=NC2=O)cc1 | 0.281 | 0.416 | 0.485 | 0.179 | 0.466 | 1330 | –
9 | NS(=O)(=O)c1ccc(Nc2nc3noc(-c4ccc(Cl)cc4)c3s2)cc1 | 0.319 | 0.202 | 0.197 | 0.248 | 0.219 | 333 | Activity (Caco-2 [7]): 147.5 pg/mL; Activity (Caco-2 [8]): 111.3 pg/mL; Activity (Caco-2 [9]): 0.366 nmol/mL; Activity (Caco-2 [10]): 0.407 nmol/mL; Activity (Caco-2 [11]): 312.2 pg/mL; Activity (Caco-2 [12]): 0.409 nmol/mL
10 | NS(=O)(=O)c1ccc(Nc2nc3nc(=S)[nH]c(-c4ccccc4)c3s2)cc1 | 0.304 | 0.223 | 0.135 | 0.223 | 0.234 | 333 | Activity (Caco-2 [7]): 165.7 pg/mL; Activity (Caco-2 [8]): 115.5 pg/mL; Activity (Caco-2 [9]): 0.35 nmol/mL; Activity (Caco-2 [10]): 0.364 nmol/mL; Activity (Caco-2 [11]): 307.5 pg/mL; Activity (Caco-2 [12]): 0.34 nmol/mL
11 | NS(=O)(=O)c1ccc(Nc2nc3nc(=S)[nH]c(-c4ccc(Cl)cc4)c3s2)cc1 | 0.433 | 0.339 | 0.276 | 0.456 | 0.338 | 333 | Activity (Caco-2 [7]): 309.4 pg/mL; Activity (Caco-2 [8]): 312.4 pg/mL; Activity (Caco-2 [9]): 0.404 nmol/mL; Activity (Caco-2 [10]): 0.37 nmol/mL; Activity (Caco-2 [11]): 641.8 pg/mL; Activity (Caco-2 [12]): 0.366 nmol/mL
12 | NS(=O)(=O)c1ccc(Nc2nc3nc(=O)[nH]c(-c4ccccc4)c3s2)cc1 | 0.371 | 0.229 | 0.227 | 0.237 | 0.285 | 334 | –
13 | COc1cccc2c1C(=O)c1c(O)c3c(c(O)c1C2=O)C[C@@](O)(C(=O)CO)C[C@@H]3O[C@H]1C[C@H](N)[C@H](O)[C@H](C)O1 [DOXORUBICIN] | 0.814 | 0.552 | 0.343 | 0.597 | 0.663 | 63300 | Activity (Caco-2 [13]): 95.8 pg/mL; Activity (Caco-2 [14]): 56.41 pg/mL; Activity (Caco-2 [15]): 0.251 nmol/mL; Activity (Caco-2 [16]): 0.272 nmol/mL; Activity (Caco-2 [17]): 41.65 pg/mL; Activity (Caco-2 [18]): 0.26 nmol/mL
14 | O=c1[nH]cc(F)c(=O)[nH]1 [FLUOROURACIL] | 0.405 | 0.525 | 0.254 | 0.31 | 0.325 | 31000 | Activity (Caco-2 [19]): 66.2 pg/mL; Activity (Caco-2 [20]): 0.73 nmol/mL; Activity (Caco-2 [21]): 0.92 nmol/mL; Activity (Caco-2 [22]): 140.1 pg/mL; Activity (Caco-2 [15]): 0.8 nmol/mL; Activity (Caco-2 [23]): 287.7 pg/mL
